Test results: ChEMBL document CHEMBL1121663, “(Acylaryloxy)acetic acid diuretics. 3. 2,3-Dihydro-5-acyl-2-benzofurancarboxylic acids, a new class of uricosuric diuretics” (1981)

tested on: Pan troglodytes; experiment: Compound was tested for natriuretic activity in chimpanzee at 5 mg/kg dose activity is measured as microequivalent of Na+/minute; muequiv of Na+/min; type: functional; settings: not given
Summary of the method: (§1)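 Inulin iv gave GFR; urate and inulin clearances and Na+, K+, Cl- excretion were measured by AutoAnalyzer. Controls were three 20-min periods; compound was given orally in aqueous solution via nasal catheter. Response was the mean of eight 15-20 min periods, reported as treatment minus control from single experiments.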

Row | SMILES | Oral activity
1 | O=C(O)COc1ccc(C(=O)c2cccs2)c(Cl)c1Cl | 318
2 | O=C(c1cccs1)c1cc2c(c(Cl)c1Cl)O[C@@H](C(=O)O)C2 | 95
3 | O=C(c1cnsn1)c1cc2c(c(Cl)c1Cl)OC(C(=O)O)C2 (centres undefined) | 88

tested on: Canis familiaris; experiment: Compound was tested for diuretic activity in dogs at 5 mg/kg dose after oral administration measured as microequivalent of Cl-/minute; type: functional, Canis lupus familiaris, Urine; settings: not given
Summary of the method: (§2)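 Oral dog test: water loading (250 mL po, then 500 mL 1 h later). One hour later bladders were emptied by catheter and compound or placebo given in gelatin capsules. Dogs were kept in metabolism cages. Voided urine plus catheterized bladder urine was pooled at 5 h, and Na+, K+ and Cl- were measured by standard methods. Geometric means are reported.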

Row | SMILES | Oral activity
4 | N=C(N)NC(=O)C1Cc2cc(C(=O)c3cccs3)c(Cl)c(Cl)c2O1 (centres undefined) | 4.8
5 | O=C(O)COc1ccc(C(=O)c2cccs2)c(Cl)c1Cl | 5.4
6 | NC(=O)C1Cc2cc(C(=O)c3cccs3)c(Cl)c(Cl)c2O1 (centres undefined) | 3
7 | O=C(c1cccs1)c1cc2c(c(Cl)c1Cl)O[C@@H](C(=O)O)C2 | 4.3

tested on: Canis familiaris; experiment: Compound was tested for diuretic activity in dogs at 5 mg/kg dose after oral administration measured as microequivalent of K+/minute; type: functional, Canis lupus familiaris, Urine; settings: not given; summary of the method: as §2

Row | SMILES | Oral activity
8 | N=C(N)NC(=O)C1Cc2cc(C(=O)c3cccs3)c(Cl)c(Cl)c2O1 (centres undefined) | 1.2
9 | O=C(O)COc1ccc(C(=O)c2cccs2)c(Cl)c1Cl | 1.8
10 | NC(=O)C1Cc2cc(C(=O)c3cccs3)c(Cl)c(Cl)c2O1 (centres undefined) | 1.7
11 | O=C(c1cccs1)c1cc2c(c(Cl)c1Cl)O[C@@H](C(=O)O)C2 | 2.5

tested on: Canis familiaris; experiment: Compound was tested for diuretic activity in dogs at 5 mg/kg dose after oral administration measured as microequivalent of Na+/minute; type: functional, Canis lupus familiaris, Urine; settings: not given; summary of the method: as §2

Row | SMILES | Oral activity
12 | N=C(N)NC(=O)C1Cc2cc(C(=O)c3cccs3)c(Cl)c(Cl)c2O1 (centres undefined) | 4.9
13 | O=C(O)COc1ccc(C(=O)c2cccs2)c(Cl)c1Cl | 3.3
14 | NC(=O)C1Cc2cc(C(=O)c3cccs3)c(Cl)c(Cl)c2O1 (centres undefined) | 2.1
15 | O=C(c1cccs1)c1cc2c(c(Cl)c1Cl)O[C@@H](C(=O)O)C2 | 4.8

tested on: Canis familiaris; experiment: Compound was tested for diuretic activity in dogs at 5 mg/kg dose after intravenous administration measured as microequivalent of Cl-/minute; 9/132 (Control/Drug treated); type: functional, Canis lupus familiaris, Urine; settings: not given
Summary of the method: (§3)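 Intravenous dog clearance study. A priming iv injection of 1.5 mL/kg isoosmotic pH 7.4 phosphate buffer (20 mg PO4/kg) was given first. This was followed by infusion of 3 mL/min pH 7.4 buffer containing 4% mannitol (6.9 mg PO4/min) throughout the experiment. Urinary Na+, K+ and Cl- were measured by standard methods. Each value is the mean of the two highest consecutive 15-min collections.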

Row | SMILES | Cl- excretion [µequiv/min]
16 | O=C(O)COc1ccc(C(=O)c2cccs2)c(Cl)c1Cl | 132

tested on: Canis familiaris; experiment: Compound was tested for diuretic activity in dogs at 5 mg/kg dose after intravenous administration measured as microequivalent of K+/minute; type: functional, Canis lupus familiaris, Urine; settings: in the assay text read “oral” for “intravenous”

Row | SMILES | Oral activity
17 | N=C(N)NC(=O)C1Cc2cc(C(=O)c3cccs3)c(Cl)c(Cl)c2O1 (centres undefined) | 1.2

tested on: Canis familiaris; experiment: Compound was tested for diuretic activity in dogs at 5 mg/kg dose after intravenous administration measured as microequivalent of Na+/minute; 11/118 (Control/Drug treated); type: functional, Canis lupus familiaris, Urine; settings: not given

Row | SMILES | Na+ excretion [µequiv/min]
18 | O=C(c1cccs1)c1cc2c(c(Cl)c1Cl)O[C@@H](C(=O)O)C2 | 118

tested on: Canis familiaris; experiment: Compound was tested for diuretic activity in dogs at 5 mg/kg dose after intravenous administration measured as microequivalent of Cl-/minute; 43/54 (Control/Drug treated); type: functional, Canis lupus familiaris, Urine; settings: not given; summary of the method: as §3

Row | SMILES | Cl- excretion [µequiv/min]
19 | O=C(c1cccs1)c1cc2c(c(Cl)c1Cl)O[C@@H](C(=O)O)C2 | 54

tested on: Canis familiaris; experiment: Compound was tested for diuretic activity in dogs at 5 mg/kg dose after intravenous administration measured as microequivalent of Na+/minute; 46/767 (Control/Drug treated); type: functional, Canis lupus familiaris, Urine; settings: not given

Row | SMILES | Na+ excretion [µequiv/min]
20 | O=C(c1cnsn1)c1cc2c(c(Cl)c1Cl)OC(C(=O)O)C2 (centres undefined) | 767

tested on: Canis familiaris; experiment: Compound was tested for diuretic activity in dogs at 5 mg/kg dose after intravenous administration measured as microequivalent of Cl-/minute; type: functional, Canis lupus familiaris, Urine; settings: in the assay text read “oral” for “intravenous”

Row | SMILES | Oral activity
21 | N=C(N)NC(=O)C1Cc2cc(C(=O)c3cccs3)c(Cl)c(Cl)c2O1 (centres undefined) | 4.8

tested on: Canis familiaris; experiment: Compound was tested for diuretic activity in dogs at 5 mg/kg dose after intravenous administration measured as microequivalent of Cl-/minute (Control/Drug treated); type: functional, Canis lupus familiaris, Urine; settings: in the assay text read “oral” for “intravenous”

Row | SMILES | Oral activity
22 | NC(=O)C1Cc2cc(C(=O)c3cccs3)c(Cl)c(Cl)c2O1 (centres undefined) | 3

tested on: Canis familiaris; experiment: Compound was tested for diuretic activity in dogs at 5 mg/kg dose after intravenous administration measured as microequivalent of K+/minute (Control/Drug treated); type: functional, Canis lupus familiaris, Urine; settings: in the assay text read “oral” for “intravenous”

Row | SMILES | Oral activity
23 | NC(=O)C1Cc2cc(C(=O)c3cccs3)c(Cl)c(Cl)c2O1 (centres undefined) | 1.7

tested on: Canis familiaris; experiment: Compound was tested for diuretic activity in dogs at 5 mg/kg dose after intravenous administration measured as microequivalent of K+/minute; 6/35 (Control/Drug treated); type: functional, Canis lupus familiaris, Urine; settings: not given; summary of the method: as §3

Row | SMILES | K+ excretion [µequiv/min]
24 | O=C(c1cccs1)c1cc2c(c(Cl)c1Cl)O[C@@H](C(=O)O)C2 | 35

tested on: Canis familiaris; experiment: Compound was tested for diuretic activity in dogs at 5 mg/kg dose after intravenous administration measured as microequivalent of Na+/minute; 22/144 (Control/Drug treated); type: functional, Canis lupus familiaris, Urine; settings: not given

Row | SMILES | Na+ excretion [µequiv/min]
25 | O=C(O)COc1ccc(C(=O)c2cccs2)c(Cl)c1Cl | 144

tested on: Rattus norvegicus; experiment: Natriuretic activity in rats at 27 mg/kg of dosage; mequiv of Na; type: functional; settings: not given
Summary of the method: (§4)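 Rats housed three per metabolism cage received placebo vehicle or compound as a suspension in a final volume of 5.0 mL orally, with placebo groups run concurrently. Urine was collected over 0–5 h and analysed for Na+, K+ and Cl− by standard methods. Values are mequiv per cage, given as geometric means of three cages per dose level.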

Row | SMILES | Oral activity
26 | N=C(N)NC(=O)C1Cc2cc(C(=O)c3cccs3)c(Cl)c(Cl)c2O1 (centres undefined) | 143
27 | O=C(O)COc1ccc(C(=O)c2cccs2)c(Cl)c1Cl | 43
28 | NC(=O)C1Cc2cc(C(=O)c3cccs3)c(Cl)c(Cl)c2O1 (centres undefined) | 11
29 | O=C(c1cccs1)c1cc2c(c(Cl)c1Cl)O[C@@H](C(=O)O)C2 | 41
30 | O=C(c1cnsn1)c1cc2c(c(Cl)c1Cl)OC(C(=O)O)C2 (centres undefined) | 230

tested on: Rattus norvegicus; experiment: Natriuretic activity in rats at 3 mg/kg of dosage; mequiv of Na; type: functional; settings: not given; summary of the method: as §4

Row | SMILES | Oral activity
31 | N=C(N)NC(=O)C1Cc2cc(C(=O)c3cccs3)c(Cl)c(Cl)c2O1 (centres undefined) | 72
32 | O=C(O)COc1ccc(C(=O)c2cccs2)c(Cl)c1Cl | 7
33 | NC(=O)C1Cc2cc(C(=O)c3cccs3)c(Cl)c(Cl)c2O1 (centres undefined) | 7
34 | O=C(c1cccs1)c1cc2c(c(Cl)c1Cl)O[C@@H](C(=O)O)C2 | 48
35 | O=C(c1cnsn1)c1cc2c(c(Cl)c1Cl)OC(C(=O)O)C2 (centres undefined) | 38

tested on: Rattus norvegicus; experiment: Natriuretic activity in rats at 81 mg/kg of dosage; mequiv of Na; type: functional; settings: not given; summary of the method: as §4

Row | SMILES | Oral activity
36 | N=C(N)NC(=O)C1Cc2cc(C(=O)c3cccs3)c(Cl)c(Cl)c2O1 (centres undefined) | 159
37 | O=C(O)COc1ccc(C(=O)c2cccs2)c(Cl)c1Cl | 56
38 | NC(=O)C1Cc2cc(C(=O)c3cccs3)c(Cl)c(Cl)c2O1 (centres undefined) | 25
39 | O=C(c1cccs1)c1cc2c(c(Cl)c1Cl)O[C@@H](C(=O)O)C2 | 29
40 | O=C(c1cnsn1)c1cc2c(c(Cl)c1Cl)OC(C(=O)O)C2 (centres undefined) | 284

tested on: Rattus norvegicus; experiment: Natriuretic activity in rats at 9 mg/kg of dosage; mequiv of Na; type: functional; settings: not given; summary of the method: as §4

Row | SMILES | Oral activity
41 | N=C(N)NC(=O)C1Cc2cc(C(=O)c3cccs3)c(Cl)c(Cl)c2O1 (centres undefined) | 98
42 | O=C(O)COc1ccc(C(=O)c2cccs2)c(Cl)c1Cl | 15
43 | NC(=O)C1Cc2cc(C(=O)c3cccs3)c(Cl)c(Cl)c2O1 (centres undefined) | 9
44 | O=C(c1cccs1)c1cc2c(c(Cl)c1Cl)O[C@@H](C(=O)O)C2 | 38
45 | O=C(c1cnsn1)c1cc2c(c(Cl)c1Cl)OC(C(=O)O)C2 (centres undefined) | 82

tested on: not listed separately; experiment: Compound was tested for natriuretic activity in chimpanzee at 5 mg/kg dose activity is measured as ratio of clearance of urate / […]; Curate/Cinulin; type: functional; settings: not given; summary of the method: as §1

Row | SMILES | Ratio
46 | O=C(O)COc1ccc(C(=O)c2cccs2)c(Cl)c1Cl | 0.437
47 | O=C(c1cccs1)c1cc2c(c(Cl)c1Cl)O[C@@H](C(=O)O)C2 | 0.454
48 | O=C(c1cnsn1)c1cc2c(c(Cl)c1Cl)OC(C(=O)O)C2 (centres undefined) | 0.096

tested on: Canis familiaris; experiment: Diuretic activity in dogs following 5 mg/kg oral administration.; settings: not given

Row | SMILES | Urine volume [mL]
49 | N=C(N)NC(=O)C1Cc2cc(C(=O)c3cccs3)c(Cl)c(Cl)c2O1 (centres undefined) | 212
50 | O=C(O)COc1ccc(C(=O)c2cccs2)c(Cl)c1Cl | 395
51 | NC(=O)C1Cc2cc(C(=O)c3cccs3)c(Cl)c(Cl)c2O1 (centres undefined) | 229
52 | O=C(c1cccs1)c1cc2c(c(Cl)c1Cl)O[C@@H](C(=O)O)C2 | 233

tested on: Canis familiaris; experiment: Compound was tested for diuretic activity in dogs at 5 mg/kg dose after oral administration measured as microequivalent of Na+/minute; settings: not given

Row | SMILES | Oral activity
53 | N=C(N)NC(=O)C1Cc2cc(C(=O)c3cccs3)c(Cl)c(Cl)c2O1 (centres undefined) | 4.9

tested on: Canis familiaris; experiment: as above; settings: not given; remark: another data set of the same source

Row | SMILES | Oral activity
54 | NC(=O)C1Cc2cc(C(=O)c3cccs3)c(Cl)c(Cl)c2O1 (centres undefined) | 2.1
